How the values were obtained:
Format in all cases: functional
Rattus norvegicus [1] = test: Antiinflammatory activity against carrageenan-induced paw edema in rat at 100 mg/kg, po administered 1 hr before carrageenan challenge measured after 1 hr relative to control
Procedure, shortened: (§1)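 Rats of either sex (130–180 g), fasted ≥16 h with water available, six per group. Compound given orally in 1% CMC solution 1 h before 0.1 mL of 1% carrageenan suspension injected into hind paw; controls received vehicle. Paw volume read by mercury-displacement plethysmometer before and 1, 2, 3, 4 h after carrageenan. Percent inhibition from mean paw-volume increase versus control.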

Rattus norvegicus [2] = test: Antiinflammatory activity against carrageenan-induced paw edema in rat at 100 mg/kg, po administered 1 hr before carrageenan challenge measured after 3 hrs relative to control; procedure, shortened: as §1
Rattus norvegicus [3] = test: Antiinflammatory activity against carrageenan-induced paw edema in rat at 100 mg/kg, po administered 1 hr before carrageenan challenge measured after 2 hrs relative to control; procedure, shortened: as §1
Rattus norvegicus [4] = test: Antiinflammatory activity against carrageenan-induced paw edema in rat at 100 mg/kg, po administered 1 hr before carrageenan challenge measured after 4 hrs relative to control; procedure, shortened: as §1

| Compound | Activity (Rattus norvegicus [1]) [%] | Activity (Rattus norvegicus [2]) [%] | Activity (Rattus norvegicus [3]) [%] | Activity (Rattus norvegicus [4]) [%] |
| --- | --- | --- | --- | --- |
| COc1cccc(-c2cc(C(=O)NCCCN3CCN(c4ccccc4)CC3)[nH]n2)c1 | 52.6 | 65.2 | 62.5 | 64.4 |
| CC(C)Cc1ccc(C(C)C(=O)O)cc1 (stereo unspecified) [IBUPROFEN] | 42.1 | 72.8 |  | 63.3 |
| Cc1cccc(-c2cc(C(=O)NCCCN3CCN(c4ccccc4)CC3)[nH]n2)c1 | 60.5 | 70.6 | 65.2 | 70 |
| O=C(NCCCN1CCN(c2ccccc2)CC1)c1cc(-c2ccc([N+](=O)[O-])cc2)n[nH]1 | 53.9 | 76 | 75.6 | 72.2 |
| O=C(NCCCN1CCN(c2ccccc2)CC1)c1cc(-c2ccccc2)n[nH]1 | 47.3 | 61.9 | 55.5 | 58.8 |
| Cc1ccc(-c2cc(C(=O)NCCCN3CCN(c4ccccc4)CC3)[nH]n2)cc1 | 60.5 | 67.3 | 55.5 | 63.3 |
| O=C(NCCCN1CCN(c2ccccc2)CC1)c1cc(-c2cccc([N+](=O)[O-])c2)n[nH]1 | 67 | 78 | 75 | 75.5 |
| COc1ccc(-c2cc(C(=O)NCCCN3CCN(c4ccccc4)CC3)[nH]n2)cc1 | 55.2 | 75 | 69.4 | 70 |

From ChEMBL document CHEMBL1795307, “Synthesis and anti-inflammatory activity of some novel 3-phenyl-N-[3-(4-phenylpiperazin-1yl)propyl]-1H-pyrazole-5-carboxamide derivatives” (2011)
